Columns and labels:
[1] = target: mouse DHODH (Mus musculus, UniProt O35435); experiment: DHODH inhibition, DCIP spectrophotometric assay; type: biochemical; conditions: mean of 3 technical replicates, 95% confidence interval in parentheses
[2] = target: dog DHODH (Canis lupus familiaris, UniProt A0A8I3MWX2); experiment: DHODH inhibition, DCIP spectrophotometric assay; type: biochemical; conditions: mean of 3 technical replicates, 95% confidence interval in parentheses
[3] = target: rat DHODH (Rattus norvegicus, UniProt Q63707); experiment: DHODH inhibition, DCIP spectrophotometric assay; type: biochemical; conditions: mean of 3 technical replicates, 95% confidence interval in parentheses
[4] = system: P. falciparum 3D7; experiment: In vitro P. falciparum 3D7 growth inhibition; type: cell-based; conditions: for P. falciparum 3D7 growth inhibition EC50: 0.5% Albumax-II medium, 95% confidence intervals in parenthesis
Method in brief: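 SYBR-green growth assay on P. falciparum 3D7 and drug-resistant lines, including chloroquine- and pyrimethamine-resistant parasites, cultured in RPMI-1640 with 0.5% Albumax-II. At least triplicate data per concentration. EC50 from the log(inhibitor) vs response variable-slope (four-parameter) fit by nonlinear least squares, reported with 95% confidence intervals of the fit.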

[5] = target: human DHODH (Homo sapiens, UniProt Q02127); experiment: DHODH inhibition, DCIP spectrophotometric assay; type: biochemical; conditions: mean of 3 technical replicates, 95% confidence interval in parentheses
[6] = target: P. falciparum DHODH (PfDHODH) (Plasmodium falciparum, UniProt Q08210); type: biochemical; conditions: for IC50, P. falciparum DHODH: mean of 3 technical replicates, 95% confidence interval in parentheses
[7] = target: rabbit DHODH (Oryctolagus cuniculus, UniProt G1SWF3); experiment: DHODH inhibition, DCIP spectrophotometric assay; type: biochemical; conditions: mean of 3 technical replicates
[8] = target: P. vivax DHODH (PvDHODH) (Plasmodium vivax, UniProt A5K1N1); experiment: DHODH inhibition, DCIP spectrophotometric assay; type: biochemical; conditions: mean of 3 technical replicates, 95% confidence interval in parentheses
[9] = Metabolite identification and profiling in pooled plasma; type: in vivo; conditions: all species, mass spectrometry peak area ratios, single dose of DSM265
Method in brief: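 Pooled plasma from single-dose PK studies in mice, rabbits, monkeys and dogs was profiled by mass spectrometry. Metabolites were identified, and the main oxidative metabolite's structure was confirmed by synthesis. Each metabolite's exposure was estimated as a share of parent AUC from peak area ratios.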

[10] = system: Salmonella typhimurium-E. coli; experiment: 5-strain bacterial reverse mutation assay
[11] = system: P. falciparum Dd2 and resistant clones; experiment: microbe, parasite or virus in culture; type: cell-based; conditions: isolates derived from Dd2 and K1
[12] = system: P. falciparum 3D7; experiment: Blood-stage phenotype and development by microscopy; type: cell-based; conditions: 10xEC50, 48 h
Method in brief: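 Giemsa-stained smears were scored by microscopy, at least 200 cells per condition, for stage arrest and morphology. Standard antimalarials served as controls.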

[13] = system: P. falciparum Dd2; type: cell-based
[14] = system: P. falciparum HB3; experiment: In vitro selection of resistant parasites, HB3; type: cell-based; conditions: HB3 strain
[15] = system: P. falciparum Dd2; conditions: Dd2, same 3xEC50 protocol; cited from earlier work
[16] = system: P. falciparum NF54 liver-stage parasites; conditions: historical data using the same donor; cited from earlier work
[17] = system: G6PD-deficient human red blood cells; type: in vivo, NOD-SCID mice; conditions: blood type A- G6PD-deficient human red blood cells

Chain of P. falciparum DHODH (PfDHODH) (Q08210 24-569): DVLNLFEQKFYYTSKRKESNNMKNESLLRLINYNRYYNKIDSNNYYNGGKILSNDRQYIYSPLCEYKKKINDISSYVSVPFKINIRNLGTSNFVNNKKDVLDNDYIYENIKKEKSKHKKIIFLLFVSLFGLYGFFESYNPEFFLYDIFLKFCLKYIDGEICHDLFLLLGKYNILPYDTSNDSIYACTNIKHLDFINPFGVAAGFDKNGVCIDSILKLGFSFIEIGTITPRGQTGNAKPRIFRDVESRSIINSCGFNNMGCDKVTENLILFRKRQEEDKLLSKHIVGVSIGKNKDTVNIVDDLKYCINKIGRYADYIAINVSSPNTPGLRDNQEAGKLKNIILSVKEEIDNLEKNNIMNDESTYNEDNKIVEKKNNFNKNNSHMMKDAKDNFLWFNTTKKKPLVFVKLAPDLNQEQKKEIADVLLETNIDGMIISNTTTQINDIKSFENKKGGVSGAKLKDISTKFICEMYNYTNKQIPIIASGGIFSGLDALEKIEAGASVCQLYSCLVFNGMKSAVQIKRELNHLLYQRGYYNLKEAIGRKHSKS
Chain of rat DHODH (Q63707 whole entry): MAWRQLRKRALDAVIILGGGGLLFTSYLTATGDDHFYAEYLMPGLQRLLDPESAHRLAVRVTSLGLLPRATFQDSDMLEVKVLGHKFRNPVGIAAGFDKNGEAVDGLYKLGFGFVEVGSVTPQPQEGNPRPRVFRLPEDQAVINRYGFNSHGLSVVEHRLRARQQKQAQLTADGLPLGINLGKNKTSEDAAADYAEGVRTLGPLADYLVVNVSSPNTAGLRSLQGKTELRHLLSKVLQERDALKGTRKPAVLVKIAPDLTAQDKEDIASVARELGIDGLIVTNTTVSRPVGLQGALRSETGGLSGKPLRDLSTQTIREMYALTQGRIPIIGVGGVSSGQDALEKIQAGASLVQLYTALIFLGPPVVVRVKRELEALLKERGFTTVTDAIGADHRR
Chain of dog DHODH (A0A8I3MWX2 1-406): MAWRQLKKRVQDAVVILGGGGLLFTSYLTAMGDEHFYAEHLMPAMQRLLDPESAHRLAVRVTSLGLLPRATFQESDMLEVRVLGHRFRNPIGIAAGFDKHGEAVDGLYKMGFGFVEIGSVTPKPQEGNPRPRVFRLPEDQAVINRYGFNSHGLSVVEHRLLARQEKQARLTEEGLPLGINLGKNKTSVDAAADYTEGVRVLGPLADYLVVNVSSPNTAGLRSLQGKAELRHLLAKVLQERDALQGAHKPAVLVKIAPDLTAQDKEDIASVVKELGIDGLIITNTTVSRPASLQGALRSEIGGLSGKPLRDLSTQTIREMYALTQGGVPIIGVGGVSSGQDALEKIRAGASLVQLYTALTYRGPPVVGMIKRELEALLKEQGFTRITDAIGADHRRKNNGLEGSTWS
Chain of mouse DHODH (O35435 whole entry): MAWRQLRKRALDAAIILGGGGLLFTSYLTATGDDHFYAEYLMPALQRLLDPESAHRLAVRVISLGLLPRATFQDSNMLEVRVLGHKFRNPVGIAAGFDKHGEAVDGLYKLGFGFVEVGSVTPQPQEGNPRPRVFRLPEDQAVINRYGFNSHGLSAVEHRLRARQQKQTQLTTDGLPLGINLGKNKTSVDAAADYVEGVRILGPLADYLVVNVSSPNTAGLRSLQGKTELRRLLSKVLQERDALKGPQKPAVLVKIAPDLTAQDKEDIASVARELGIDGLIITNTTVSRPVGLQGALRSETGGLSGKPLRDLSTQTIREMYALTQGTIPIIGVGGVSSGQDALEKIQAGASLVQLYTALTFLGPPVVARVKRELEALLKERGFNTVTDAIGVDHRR
Chain of human DHODH (Q02127 whole entry): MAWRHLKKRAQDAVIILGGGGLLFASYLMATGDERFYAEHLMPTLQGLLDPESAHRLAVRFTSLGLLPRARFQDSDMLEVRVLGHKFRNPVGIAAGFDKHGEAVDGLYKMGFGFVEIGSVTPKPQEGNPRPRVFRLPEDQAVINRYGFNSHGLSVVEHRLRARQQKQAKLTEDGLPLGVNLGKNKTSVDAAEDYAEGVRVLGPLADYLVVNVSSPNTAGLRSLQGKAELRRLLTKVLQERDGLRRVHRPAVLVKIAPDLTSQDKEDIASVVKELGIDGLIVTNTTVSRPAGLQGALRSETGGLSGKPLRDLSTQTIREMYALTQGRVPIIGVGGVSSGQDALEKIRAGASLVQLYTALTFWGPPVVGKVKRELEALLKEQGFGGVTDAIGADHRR
Chain of rabbit DHODH (G1SWF3 1-395): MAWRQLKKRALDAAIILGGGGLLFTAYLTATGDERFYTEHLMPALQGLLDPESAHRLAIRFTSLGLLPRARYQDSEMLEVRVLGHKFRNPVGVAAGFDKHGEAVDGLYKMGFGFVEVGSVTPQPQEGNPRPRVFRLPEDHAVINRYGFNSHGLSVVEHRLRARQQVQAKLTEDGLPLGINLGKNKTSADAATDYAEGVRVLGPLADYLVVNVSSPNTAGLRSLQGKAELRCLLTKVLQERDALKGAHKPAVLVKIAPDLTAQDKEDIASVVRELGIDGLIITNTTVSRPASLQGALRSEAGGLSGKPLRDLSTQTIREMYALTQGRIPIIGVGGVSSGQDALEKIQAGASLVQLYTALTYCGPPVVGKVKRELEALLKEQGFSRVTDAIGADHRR

Cc1cc(Nc2ccc(S(F)(F)(F)(F)F)c(F)c2)n2nc(C(C)(F)F)nc2n1 [DSM430, 2-(1,1-difluoroethyl)-N-(3-fluoro-4-(pentafluoro-l^6-sulfanyl)phenyl)-5-methyl-[1,2,4]triazolo[1,5-a]pyrimidin-7-amine]
IC50, Mouse DHODH [1]: 0.10 (0.082 – 0.12) μg/mL | IC50, Dog DHODH [2]: 0.56 (0.48 – 0.65) μg/mL | IC50, Rat DHODH [3]: 0.082 (0.069 – 0.099) μg/mL | P. falciparum 3D7 growth inhibition EC50 [4]: 0.0002 (0.00011 – 0.00056) μg/mL | IC50, Human DHODH [5]: 3.7 (2.6 – 4.8) μg/mL | IC50, P. falciparum DHODH [6]: 0.010 (0.0079 – 0.014) μg/mL

CC(F)(F)c1nc2nc(CO)cc(Nc3ccc(S(F)(F)(F)(F)F)cc3)n2n1 [DSM450, (2-(1,1-difluoroethyl)-7-((4-(pentafluoro-l^6-sulfanyl)phenyl)amino)-[1,2,4]triazolo[1,5-a]pyrimidin-5-yl)methanol]
IC50, Mouse DHODH [1]: 4.5 (3.1 – 6.9) μg/mL | IC50, Dog DHODH [2]: 25 (21 – 29) μg/mL | IC50, Rabbit DHODH [7]: >43 µg/mL | IC50, Rat DHODH [3]: 1.6 (1.2 – 2.0) μg/mL | fold less active than DSM265 against P. falciparum 3D7 parasites [4]: 43 fold | P. falciparum 3D7 growth inhibition EC50 [4]: 0.079 (0.042 – 0.15) μg/mL | IC50, P. vivax DHODH [8]: 0.11 (0.081 – 0.15) μg/mL | IC50, Human DHODH [5]: >43 µg/mL | plasma metabolite exposure as share of the parent AUC [9]: 4–27% | fold less potent than DSM265 as a PfDHODH inhibitor [6]: 3 fold | IC50, P. falciparum DHODH [6]: 0.032 (0.026 – 0.040) μg/mL

Nc1ccc(S(F)(F)(F)(F)F)cc1 [SF5-aniline]
mutagenic activity (Ames test) [10]: non-mutagenic

C[C@@H]1CC[C@H]2[C@@H](C)C(=O)O[C@@H]3O[C@@]4(C)CC[C@@H]1[C@]32OO4 [artemisinin]
sensitivity of DSM265-resistant isolates to the drug [11]: fully sensitive | blood-stage phenotype after treatment [12]: pyknotic

O=C1C(O)=C([C@H]2CC[C@H](c3ccc(Cl)cc3)CC2)C(=O)c2ccccc21 [atovaquone]
drug concentration required to suppress emergence of resistant parasites ([13]; Dd2, inoculum 2×10^7 parasites): 33 xEC50 | EC50 increase of resistant Dd2 parasites over wild-type ([13]; parasites selected with the same drug): 10 fold | outcome of resistance selection [14]: resistant HB3 parasites could be obtained | sensitivity of DSM265-resistant isolates to the drug [11]: fully sensitive

CCN(CC)CCCC(C)Nc1ccnc2cc(Cl)ccc12 (centres unmarked) [chloroquine]
minimum inoculum for resistance (MIR) [15]: 10^8

COc1cc(NC(C)CCCN)c2ncccc2c1 (centres unmarked) [primaquine]
EC50 on hepatocyte infection rate (EEF count) [16]: 0.20 (0.059 – 0.71) μg/mL | Liver-stage schizont EC50 (EEF diameter/size) [16]: 0.15 µg/mL | hemolytic toxicity [17]: substantial loss in human RBCs

CCc1nc(N)nc(N)c1-c1ccc(Cl)cc1 [pyrimethamine]
blood-stage phenotype after treatment [12]: arrested as mature trophozoites
